Experimental data as given in ChEMBL document CHEMBL3351938, “C5-Alkyl-2-methylurea-Substituted Pyridines as a New Class of Glucokinase Activators” (ACS Med Chem Lett, 2014).
≈ marks a conversion by molar mass, not a printed value.

Tests used:
[1] = Drug metabolism in rat liver microsomes assessed as compound turnover at 1 uM after 30 mins; format: ADME; details: read-out: Drug metabolism
Method in brief: (§1)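 Test compound at 1 μM initial concentration was incubated with 0.25 mg/mL rat or human liver microsomes for 30 min at 37 °C; percent turnover is the percentage of parent metabolized.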

[2] = Drug metabolism in human liver microsomes assessed as compound turnover at 1 uM after 30 mins; format: ADME; details: read-out: Drug metabolism; method in brief: as §1
[3] = molecular target: T1, Hexokinase-4 (Homo sapiens, UniProt P35557); assay: Activation of human recombinant Glucokinase measured over 5 mins by G6-PD coupled assay in presence of 5 mM glucose
T1 sequence (P35557 whole entry): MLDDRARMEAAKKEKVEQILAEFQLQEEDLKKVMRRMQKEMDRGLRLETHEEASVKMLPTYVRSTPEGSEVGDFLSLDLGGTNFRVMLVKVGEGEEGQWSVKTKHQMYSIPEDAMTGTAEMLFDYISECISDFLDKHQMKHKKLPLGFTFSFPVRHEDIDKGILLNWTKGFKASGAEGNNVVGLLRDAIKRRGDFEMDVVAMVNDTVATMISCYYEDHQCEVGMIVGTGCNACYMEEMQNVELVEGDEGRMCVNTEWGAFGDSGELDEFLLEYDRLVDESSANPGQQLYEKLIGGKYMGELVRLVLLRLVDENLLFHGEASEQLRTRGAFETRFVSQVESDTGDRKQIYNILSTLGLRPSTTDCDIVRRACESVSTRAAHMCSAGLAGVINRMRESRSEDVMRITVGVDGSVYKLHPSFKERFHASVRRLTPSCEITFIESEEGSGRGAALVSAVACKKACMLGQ
Method in brief: (§2)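 Recombinant human GK; glucose held at 5 mM for EC₅₀ determination; run in duplicate (n = 2).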

[4] = Half life in rat at 1 mg/kg, iv; format: ADME, organism-based; set-up: dose 1 mg/kg, route intravenous; details: in vivo
Method in brief: (§3)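 Rats: IV dose 1 mg/kg, n = 3; PO dose 10 mg/kg, n = 3.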

[5] = Volume of distribution at steady state in rat at 1 mg/kg, iv; format: ADME, organism-based; set-up: dose 1 mg/kg, route intravenous; details: in vivo, read-out: Vdss; method in brief: as §3
[6] = Half life in mouse at 1 mg/kg, iv; format: ADME, organism-based; set-up: dose 1 mg/kg, route intravenous; details: in vivo
Method in brief: (§4)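 Mice: IV dose 1 mg/kg, n = 3; PO dose 10 mg/kg, n = 3.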

[7] = Clearance in rat at 1 mg/kg, iv; format: ADME, organism-based; set-up: dose 1 mg/kg, route intravenous; details: in vivo; method in brief: as §3
[8] = Drug metabolism in human primary hepatocytes; format: ADME, cell-based, Hepatocyte; details: read-out: Drug metabolism
[9] = Oral bioavailability in mouse at 10 mg/kg; format: ADME, organism-based; details: in vivo; method in brief: as §4
[10] = Solubility of the compound in PBS buffer at 7.4; format: physicochemical; details: pH 7.4
[11] = Oral bioavailability in rat at 10 mg/kg; format: ADME, organism-based; details: in vivo; method in brief: as §3
[12] = Volume of distribution at steady state in mouse at 1 mg/kg, iv; format: ADME, organism-based; set-up: dose 1 mg/kg, route intravenous; details: in vivo, read-out: Vdss; method in brief: as §4
[13] = tested on: Mus musculus; assay: Antidiabetic activity in C57Bl/6 mouse assessed as reduction in blood glucose AUC at 10 mg/kg, po administered 30 mins prior glucose challenge by oral glucose tolerance test; format: functional; set-up: scale not given: the % may be the effect or the level left
Method in brief: (§5)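 Oral dose–response OGTT in C57Bl/6 mice at 3, 10 and 30 mg/kg; blood glucose area-under-curve assessed; significance versus vehicle by two-way ANOVA.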

[14] = AUC in rat at 10 mg/kg, po; format: ADME, organism-based; set-up: dose 10 mg/kg, route oral; details: plasma; method in brief: as §3
[15] = Clearance in mouse at 1 mg/kg, iv; format: ADME, organism-based; set-up: dose 1 mg/kg, route intravenous; details: in vivo; method in brief: as §4
[16] = AUC in mouse at 10 mg/kg, po; format: ADME, organism-based; set-up: dose 10 mg/kg, route oral; details: plasma; method in brief: as §4
[17] = tested on: Mus musculus; assay: Antidiabetic activity in C57Bl/6 mouse assessed as reduction in blood glucose AUC at 3 mg/kg, po administered 30 mins prior glucose challenge by oral glucose tolerance test; format: functional; set-up: scale not given: the % may be the effect or the level left; method in brief: as §5
[18] = tested on: Mus musculus; assay: Antidiabetic activity in C57Bl/6 mouse assessed as reduction in plasma glucose level at 30 mg/kg, po administered 30 mins prior glucose challenge measured 1.5 to 2 hrs post dose by oral glucose tolerance test; format: functional; method in brief: as §5
[19] = Half life in dog at 0.5 mg/kg, iv; details: in vivo
[20] = AUC in rat at 2 mg/kg, po; format: ADME, organism-based; set-up: dose 2 mg/kg, route oral; details: plasma
[21] = tested on: Mus musculus; assay: Hypoglycemic activity in fed C57Bl/6 mouse assessed as change in blood glucose level at 10 to 30 mg/kg, po followed by food withdrawal for 4 hrs measured 30 to 240 mins post dose by normoglycemic glucose lowering test; format: ADME, organism-based; set-up: route oral; details: in vivo
Method in brief: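 Fed male C57Bl/6 mice dosed orally with vehicle or compound (10 or 30 mg/kg) without glucose challenge, then food removed for 4 h; blood glucose sampled at various time points; two-way ANOVA versus vehicle.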

[22] = tested on: Canis familiaris; assay: AUC in dog at 2 mg/kg, po; details: in vivo
[23] = Plasma protein binding in rat; format: ADME, cell-free; details: read-out: PPB
[24] = Oral bioavailability in mouse at 5 mg/kg; format: ADME, organism-based; details: in vivo
[25] = Volume of distribution at steady state in rat at 0.5 mg/kg, iv; format: ADME, organism-based; set-up: dose 0.5 mg/kg, route intravenous; details: in vivo, read-out: Vdss
[26] = Clearance in rat at 0.5 mg/kg, iv; format: ADME, organism-based; set-up: dose 0.5 mg/kg, route intravenous; details: in vivo
[27] = Half life in rat at 0.5 mg/kg, iv; format: ADME, organism-based; set-up: dose 0.5 mg/kg, route intravenous; details: in vivo
[28] = AUC in mouse at 5 mg/kg, po; format: ADME, organism-based; set-up: dose 5 mg/kg, route oral; details: plasma
[29] = Permeability across pig LLC-PK cells; format: ADME, cell-based, Sus scrofa; details: LLC-PK1, read-out: permeability
[30] = Plasma protein binding in human; format: ADME, cell-free; details: read-out: PPB (converted)
[31] = molecular target: T1, Hexokinase-4; assay: Activation of human recombinant Glucokinase measured over 5 mins by G6-PD coupled assay in presence of 5 mM glucose and 4% HSA; method in brief: as §2
[32] = Plasma protein binding in mouse; format: ADME; details: read-out: PPB (converted)
[33] = tested on: Mus musculus; assay: Antidiabetic activity in fasted ob/ob mouse assessed as reduction in blood glucose AUC at 10 mg/kg, po administered 30 mins prior glucose challenge by oral glucose tolerance test relative to control; format: functional; set-up: scale not given: the % may be the effect or the level left
Method in brief: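 OGTT in fasted ob/ob mice with oral doses of 0.3, 1, 3 and 10 mg/kg; blood glucose AUC compared to vehicle by two-way ANOVA.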

[34] = Oral bioavailability in rat at 2 mg/kg; format: ADME, organism-based; details: in vivo
[35] = tested on: Canis familiaris; assay: Oral bioavailability in dog at 2 mg/kg; details: in vivo
[36] = Volume of distribution at steady state in dog at 0.5 mg/kg, iv; details: in vivo, read-out: Vdss
[37] = tested on: Canis familiaris; assay: Clearance in dog at 0.5 mg/kg, iv; details: in vivo

SMILES | metabolised at 0.5 h, 1 µM [1] [%] | metabolised at 0.5 h, 1 µM [2] [%] | EC50 [3] [nM] | other results
CCc1ncccc1Oc1cc(CCCCOC)cnc1NC(=O)NC | 41 | 23 | 110 | –
CCn1nccc1Oc1cc(C[C@H]2CC[C@](C)(O)CC2)cnc1NC(=O)NC | – | – | 110 | –
CCOCCc1cnc(NC(=O)NC)c(Oc2cccnc2CC)c1 | 76 | 21 | 590 | –
CNC(=O)Nc1ncc(CC2CCOCC2)cc1Oc1ccnn1C(C)C | – | – | 2760 | –
CCn1nccc1Oc1cc(C[C@H]2CC[C@H](O)CC2)cnc1NC(=O)NC | – | – | 68 | –
CCn1nccc1Oc1cc(CCCC(C)(C)O)cnc1NC(=O)NC | 10 | 10 | 370 | –
CCn1nccc1Oc1cc(CC2CCOCC2)cnc1NC(=O)NC | 25 | 10 | 350 | half-life [4]: 0.41 h; Vd [5]: 0.8 L/kg; half-life [6]: 0.72 h; clearance [7]: 25 mL/min/kg; metabolised [8]: 15%; bioavailability [9]: 81%; solubility [10]: 718 µg/mL (≈ 2000 µM); bioavailability [11]: 19%; Vd [12]: 1.5 L/kg; Activity [13]: 32%; AUC [14]: 3.51 µM·h; clearance [15]: 28.3 mL/min/kg; AUC [16]: 13.3 µM·h; Activity [17]: 15%; Activity [18]: 77 mg/dL
CCn1nccc1Oc1cc(CCCCOC)cnc1NC(=O)NC | 31 | 10 | 460 | –
CCc1ncccc1Oc1cc(CCCOC)cnc1NC(=O)NC | – | – | 440 | –
CCn1nccc1Oc1cc(C[C@H]2C[C@@H](O)C2)cnc1NC(=O)NC | – | – | 530 | –
CCc1ncccc1Oc1cc(CCO)cnc1NC(=O)NC | 10 | 10 | 1590 | –
CCc1ncccc1Oc1cc(CC(C)C)cnc1NC(=O)NC | 95 | 56 | 120 | –
CCn1nccc1Oc1cc(C[C@H]2C[C@H](O)C2)cnc1NC(=O)NC | – | – | 500 | –
CCn1nccc1Oc1cc(C[C@H]2C[C@@](C)(O)C2)cnc1NC(=O)NC | – | – | 710 | –
CCn1nccc1Oc1cc(C[C@H]2CC[C@@](C)(O)CC2)cnc1NC(=O)NC | – | – | 97 | –
CCn1nccc1Oc1cc(C[C@H]2CC[C@@H](O)CC2)cnc1NC(=O)NC | – | – | 120 | –
CCn1nccc1Oc1cc(C[C@H]2C[C@](C)(O)C2)cnc1NC(=O)NC | – | – | – | half-life [19]: 5.5 h; AUC [20]: 0.39 µM·h; Activity [21]: Non-toxic; AUC [22]: 6.4 µM·h; fraction unbound [23]: 0.5; bioavailability [24]: 44%; Vd [25]: 0.8 L/kg; clearance [26]: 26.7 mL/min/kg; half-life [27]: 2 h; AUC [28]: 6.84 µM·h; Papp [29]: 32.4 ×10⁻⁶ cm/s; fraction unbound [30]: 0.44; EC50 [31]: 280 nM; fraction unbound [32]: 0.44; Activity [33]: 43%; bioavailability [34]: 9%; F [35]: 72%; Vd [36]: 2.2 L/kg; CL [37]: 10.7 mL/min/kg
CCn1nccc1Oc1cc(CN2CCOCC2)cnc1NC(=O)NC | – | – | 7980 | –

Continued, in another order:

metabolised at 0.5 h, 1 µM [1] [%] | metabolised at 0.5 h, 1 µM [2] [%] | EC50 [3] [nM] | SMILES | other results
95 | 99 | 14 | CCc1ncccc1Oc1cc(CC2CCCCC2)cnc1NC(=O)NC | –
– | – | 290 | CCc1ncccc1Oc1cc(CC2CCOCC2)cnc1NC(=O)NC | –
– | – | 820 | CCn1nc(COC)cc1Oc1cc(CC2CCOCC2)cnc1NC(=O)NC | –
33 | 20 | 350 | CCc1ncccc1Oc1cc(CCCCO)cnc1NC(=O)NC | –
17 | 31 | 110 | CCc1ncccc1Oc1cc(CCCC(C)(C)O)cnc1NC(=O)NC | –
– | – | 490 | CCn1nccc1Oc1cc(C[C@H]2CCO[C@H](COC)C2)cnc1NC(=O)NC | –
– | – | 16800 | CCn1nccc1Oc1cc(C(O)C2CCOCC2)cnc1NC(=O)NC (centres undefined) | –
– | – | 350 | CCn1nccc1Oc1cc(C[C@@H]2CCO[C@@H](COC)C2)cnc1NC(=O)NC | –
